Non-standard residues stand in square brackets, D forms with d. Residues, ends and D or L forms follow the SMILES beside them. Bounds are passed on as bounds.

For the first assay, the system named is CHO-K1. Kind of assay: Evaluated for inhibition of ET-1 induced Calcium channel [Ca+2]i in CHO-K1 cells transfected with the rat ETA-expression plasmid DNA at 10E-6M; Low inhibition. Format: functional, cell-based. In short, it runs like this:
(§1)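 Rat ETA receptor plasmid transfected into CHO-K1 cells by lipofection. Cells preloaded with fura-2 AM, then stimulated with ET-1 at 10^-7 M. The rise in [Ca2+]i was read ratiometrically, with excitation at 340/380 nm and emission at 510 nm. The ET-1 response alone was set as 100%, and inhibition by compounds is expressed relative to it.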
Regarding `CC1(c2cccc(CC(=O)O)c2)c2cc(C(=O)O)sc2C(=O)c2c1c1ccccc1n2Cc1ccccc1` (configuration not stated), the inhibition entry is “Weak inhibition”.
Consider `CC1(c2ccccc2)c2cc(C(=O)O)sc2C(=O)c2c1c1ccccc1n2Cc1ccc(O)cc1` (configuration not stated), for which the inhibition entry is “Weak inhibition”.
Same read-out and setting: next, `COc1cccc(C2(C)c3cc(C(=O)O)sc3C(=O)c3c2c2ccccc2n3Cc2ccccc2)c1` (configuration not stated): “Weak inhibition”; `CC1(c2ccccc2)c2cc(C(=O)O)sc2C(=O)c2c1c1ccccc1n2Cc1ccc(OCC(=O)O)cc1` (configuration not stated): “Weak inhibition”; `COc1ccc(C2(C)c3cc(C(=O)O)sc3C(=O)c3c2c2ccccc2n3Cc2ccccc2)cc1` (configuration not stated): “Weak inhibition”.
`COc1ccc(Cn2c3c(c4ccccc42)C(C)(c2ccccc2)c2cc(C(=O)O)sc2C3=O)cc1` (configuration not stated): the inhibition entry was “Weak inhibition”.

Tested on in another assay: not listed separately
The assay can be described thus: Evaluated for inhibition of ET-1 induced Calcium channel [Ca+2]i in CHO-K1 cells transfected with the rat ETA-expression plasmid DNA at 10E-6M; range- 50-70%. Format: functional. In short, it runs like this:
as §1
As to `COc1cccc(C2(C)c3cc(C(=O)O)sc3C(=O)c3c2c2ccccc2n3C)c1` (configuration not stated), the inhibition at 1 µM is < 70%.
On the same count and under the same terms, the result for `CC1(c2cccc(O)c2)c2cc(C(=O)O)sc2C(=O)c2c1c1ccccc1n2Cc1ccccc1` (configuration not stated) reads < 70%; that for `CC1(c2ccc(OCC(=O)O)cc2)c2cc(C(=O)O)sc2C(=O)c2c1c1ccccc1n2Cc1ccccc1` (configuration not stated), < 70%.

Tested on in another assay: not listed separately
The assay can be described thus: Evaluated for inhibition of ET-1 induced Calcium channel [Ca+2]i in CHO-K1 cells transfected with the rat ETA-expression plasmid DNA at 10E-6M. The class given is functional. Put shortly: as §1
Consider `Cn1c2c(c3ccccc31)C(C)(c1ccc(OCCCC(=O)O)cc1)c1cc(C(=O)O)sc1C2=O` (configuration not stated), for which the inhibition at 1 µM was > 75%.
Turning to `CC1(c2ccc(O)cc2)c2cc(C(=O)O)sc2C(=O)c2c1c1ccccc1n2Cc1ccccc1` (configuration not stated), the inhibition at 1 µM was > 75%.
Still for that read-out and setting: the result for `Cn1c2c(c3ccccc31)C(C)(c1cccc(CCCC(=O)O)c1)c1cc(C(=O)O)sc1C2=O` (configuration not stated) reads > 75%; that for `Cn1c2c(c3ccccc31)C(C)(c1ccc(OCC(=O)O)cc1)c1cc(C(=O)O)sc1C2=O` (configuration not stated), > 75%; that for `CC(C)C[C@@H]1NC(=O)[C@@H](C(C)C)NC(=O)[C@@H]2CCCN2C(=O)[C@@H](CC(=O)O)NC(=O)[C@@H](Cc2c[nH]c3ccccc23)NC1=O` [BQ-123] (cyclo(L[dW][dD]P[dV])), ~60%.
As to `Cn1c2c(c3ccccc31)C(C)(c1cccc(CC(=O)O)c1)c1cc(C(=O)O)sc1C2=O` (configuration not stated), the inhibition at 1 µM is > 75%.

Tested on in the next assay: not listed separately
Kind of assay: Evaluated for inhibition of ET-1 induced Calcium channel [Ca+2]i in CHO-K1 cells transfected with the rat ETA-expression plasmid DNA. The class given is functional, cell-based. In short, it runs like this:
as §1
Turning to `CC1(c2ccc(O)cc2)c2cc(C(=O)O)sc2C(=O)c2c1c1ccccc1n2Cc1ccccc1` (configuration not stated), the IC50 was ~10 nM.

Tested on in a further assay: not listed separately
The assay can be described thus: Evaluated for inhibition of ET-1 induced Calcium channel [Ca+2]i in CHO-K1 cells transfected with the rat ETA-expression plasmid DNA at 10 nM. The class given is functional. Put shortly: as §1
Regarding `CCCOc1ccc2c(c1)[C@@H](c1ccc(OC)cc1OCC(=O)O)[C@H](C(=O)O)[C@H]2c1ccc2c(c1)OCO2` [SB-209670], the inhibition at 0.01 µM is ~85%.

Broadly, the inhibition is the percentage by which the read-out fell short of the control. The term IC50 denotes the midpoint of a concentration-inhibition curve.

The values are drawn from ChEMBL document CHEMBL1148428, “Carbazolothiophene-2-carboxylic acid derivatives as endothelin receptor antagonists” (Bioorg Med Chem Lett, 2004).
